Measured values as given in PubChem BioAssay.
The source made the active and inactive calls.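 How the source made its calls, unless noted: active means visual image review flags a hit and inhibition of aggregation exceeds 20%; inconclusive means visual hit but inhibition at or below 20%; inactive means no hit on visual image review.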

How the values were obtained:
[1] = inhibitors of TNFa-induced NFkB p65 translocation, primary screen, imaging, HUVEC, MLSMR starter and 10KST1 sets (AID 438;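 active means inhibition above 20% together with a positive visual image hit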;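 further: compound added about 3h40 before a 20 min TNFalpha stimulation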;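 on inhibition: signal is the nuclear over cytoplasmic p65 intensity ratio per well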); conditions: HUVEC TNFa-induced p65 nuclear translocation; cell count: measured here: nuclei count (cytotoxicity indicator), at 2.08 µM; inhibition: at 2 µM, stronger effect = higher value, 0% TNFa-plus-vehicle, 100% no-TNFa wells
[2] = reduction of polyQ htt aggregates in cells – imaging, exon1htt(103Q)mCFP cells, high-content imaging, primary screen (AID 483); conditions: exon1htt(103Q)mCFP cell line, aggregate imaging, at 2 µM; inhibition of aggregation: stronger effect = higher value; nuclei count: measured here: cell count, toxicity;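 further: compound exposure lasted 3 days before fixation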;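 on nuclei count: percent of the per-plate median nuclei count of sample wells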
[3] = endothelial E-selectin expression blockers – imaging, HUVEC, immunofluorescence, MLSMR starter and 10KST1 sets, primary screen (AID 487;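 active means visually confirmed hit in the image check and inhibition above 20%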;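 on inhibition: signal is fraction of cell area covered by stained E-selectin grains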;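 on nuclei count: 100% = median nuclei count of all wells on the same plate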); conditions: HUVEC TNFalpha-induced E-selectin immunofluorescence imaging, at 2 µM; inhibition: stronger effect = higher value; nuclei count: measured here: cell number, toxicity
[4] = biological target: Voltage-gated potassium channel subunit beta-2 (Rattus norvegicus) (UniProt P62483); experiment: inhibitors of rat Kvbeta2 reductase activity – biochemical, NADPH fluorescence, primary screen (AID 622;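 active means fluorescence slope higher than the sample average by over 3 SD, cut at about -0.22 in these data, passing the limit was not always enough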;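 further: slope of raw intensity against log time taken from 70 to 1610 s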); conditions: recombinant KvBeta, 4-cyanobenzaldehyde reduction, at 10 µM, stronger effect = higher value
[5] = biological target: Voltage-gated potassium channel subunit beta-2 (Rattus norvegicus) (UniProt P62483); experiment: enhancers of rat Kvbeta2 NADPH turnover – biochemical, NADPH fluorescence, primary screen (AID 623;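 active means NADPH fluorescence slope more negative than the mean of all samples by about 3 SD, 99.7% confidence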;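 further: fluorescence intensity change per second fitted from 20 to 320 s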); conditions: Recombinant KvBeta, NADPH fluorescence decrease slope, 10 min; at 10 µM; stronger effect = lower value
[6] = biological target: Muscarinic acetylcholine receptor M4 (Homo sapiens) (UniProt P08173); experiment: M4-linked GIRK flux change, two-sided – cell-based, HEK293 M4/GIRK, thallium flux, BTC-AM, M4 allosteric agonist project, primary screen (AID 625;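 active means fluorescence slope after compound addition differing from the mean of all tested samples at 99.7% confidence, mostly higher but some lower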;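 further: thallium influx through GIRK channels coupled to M4 in HEK293 cells with BTC-AM dye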); conditions: at 10 µM, actives lie on both sides
Procedure, shortened: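 System: HEK293 cells with M4 receptor and GIRK channels | Incubation: Cells overnight at 37 °C, BTC-AM loading 1 h, reads 2 min total | Technique: Kinetic BTC-AM fluorescence sampled at 1 Hz, 10 s pre-addition baseline | Measure: Post-addition slope, 15–24 s, of baseline-normalized fluorescence | Control set: Carbachol positive, DMSO negative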

[7] = blockers of RIG-like receptor reporter activation – cell-based, Sendai virus stimulus, luciferase, 10K MLSCN set, TLR/RLR signaling modifier project, primary screen (AID 602276;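 active means inhibition at or above 50% at 10 µM; inactive means inhibition below 50%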;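 further: firefly luciferase from ISG56 promoter only with Renilla not read in this screen; 0% = Sendai virus plus DMSO and 100% = medium plus DMSO without virus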); conditions: HEK293 RL24 IRF3 luciferase reporter, at 10 µM, stronger effect = higher value
[8] = TLR3 IRF3 reporter activation blockers – cell-based, poly I:C stimulus, luciferase, 10K MLSCN set, primary screen (AID 602277;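 active means inhibition of the reporter signal at or above 50%; inactive means inhibition below 50%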); conditions: HEK293-TLR3 RL24 IRF3 luciferase reporter, at 10 µM, stronger effect = higher value

Sequence of Muscarinic acetylcholine receptor M4 (Homo sapiens) (P08173 whole entry, looked up): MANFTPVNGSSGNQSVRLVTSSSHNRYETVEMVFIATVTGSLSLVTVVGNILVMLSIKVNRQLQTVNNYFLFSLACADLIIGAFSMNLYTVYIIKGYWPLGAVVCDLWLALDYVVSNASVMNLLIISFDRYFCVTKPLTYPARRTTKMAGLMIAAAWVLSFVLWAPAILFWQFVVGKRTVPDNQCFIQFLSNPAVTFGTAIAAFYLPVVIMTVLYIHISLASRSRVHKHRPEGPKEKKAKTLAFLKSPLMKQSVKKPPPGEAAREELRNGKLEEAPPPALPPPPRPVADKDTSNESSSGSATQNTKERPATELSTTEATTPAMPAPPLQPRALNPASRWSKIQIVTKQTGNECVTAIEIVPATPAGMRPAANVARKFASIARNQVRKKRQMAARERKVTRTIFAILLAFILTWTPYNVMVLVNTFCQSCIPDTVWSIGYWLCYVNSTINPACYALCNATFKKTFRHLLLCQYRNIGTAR
Sequence of Voltage-gated potassium channel subunit beta-2 (Rattus norvegicus) (P62483 whole entry, looked up): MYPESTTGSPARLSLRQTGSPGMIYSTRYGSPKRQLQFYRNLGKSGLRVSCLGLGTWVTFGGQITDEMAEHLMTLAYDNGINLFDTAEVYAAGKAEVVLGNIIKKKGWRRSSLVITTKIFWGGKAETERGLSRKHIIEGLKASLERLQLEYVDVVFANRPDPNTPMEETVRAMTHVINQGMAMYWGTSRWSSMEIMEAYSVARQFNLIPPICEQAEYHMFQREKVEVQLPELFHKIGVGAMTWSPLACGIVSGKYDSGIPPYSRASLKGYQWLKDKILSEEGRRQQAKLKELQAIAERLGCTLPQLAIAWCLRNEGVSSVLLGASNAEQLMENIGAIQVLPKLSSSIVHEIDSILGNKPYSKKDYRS

Row | Compound | cell count [1] | inhibition [1] | inhibition of aggregation [2] | nuclei count [2] [%] | inhibition [3] | nuclei count [3] [%] | fluorescence slope [4] | NADPH fluorescence slope [5] | fluorescence slope [6] | inhibition [7] | inhibition [8]
1 | COC(=O)c1c(N)nc(C)n1-c1ccc(OC)cc1 | 324 | -9.2% (inactive) | 32.1% (active) | 70.1 | 2.7% (inactive) | 103 | -0.364 (inactive) | 3e-05 (inactive) | 0.00554 (inactive) | 5.37% (inactive) | 9.69% (inactive)
2 | CCOC(=O)CSC1=Nc2ccccc2C2=NC(CC(=O)NCc3cccs3)C(=O)N12 (centres undefined) | 224 | 7.2% (inactive) | 13.9% (inactive) | 81.6 | 26% (inactive) | 78.1 | -0.572 (inactive) | -5.5e-05 (inactive) | 0.00528 (inactive) | 0.227% (inactive) | 9.15% (inactive)
3 | O=C(c1ccco1)N1CCN(C(=O)c2ccc(Cn3cc(Br)cn3)o2)CC1 | 371 | 2.6% (inactive) | 9.6% (inactive) | 102 | -21.6% (inactive) | 105 | -0.456 (inactive) | -4.2e-05 (inactive) | 0.00591 (inactive) | 13.3% (inactive) | 12.9% (inactive)
4 | c1c2c(cc3sc(N4CCCCC4)nc13)OCCO2 | 266 | -5.8% (inactive) | 14.4% (inactive) | 87.6 | 2.1% (inactive) | 88.9 | -0.54 (inactive) | -9.8e-06 (inactive) | 0.00468 (inactive) | -0.203% (inactive) | -45.7% (inactive)
5 | CCC(NS(=O)(=O)c1ccc(C)cc1)C(=O)N1CCC2(O)CCCCC2C1 (centres undefined) | 379 | -3.1% (inactive) | -10.7% (inactive) | 106 | -121% (inactive) | 215 | -0.429 (inactive) | 0.000113 (inactive) | 0.00572 (inactive) | 0.0772% (inactive) | 14.3% (inactive)
6 | CCOc1cc(C2C(C#N)=C(N)OC(C)=C2C(C)=O)cc(Br)c1O (centres undefined) | 235 | 11% (inactive) | -9.7% (inactive) | 95.5 | -29.3% (inactive) | 97.7 | -0.252 (inactive) | -2.9e-05 (inactive) | 0.00684 (inactive) | 12.3% (inactive) | 20.1% (inactive)
7 | Cn1cnnc1SCC(=O)Nc1sc2c(c1C#N)CCCCC2 | 564 | -29.4% (inactive) | 2.6% (inactive) | 80.6 | -29.2% (inactive) | 108 | -0.499 (inactive) | 0.000104 (inactive) | 0.00534 (inactive) | -24.5% (inactive) | -31.5% (inactive)
8 | O=C(c1ccc(Cl)c(Cl)c1)N1CCOCC1 | 694 | -9.1% (inactive) | -0.3% (inactive) | 107 | 5.6% (inactive) | 105 | -0.568 (inactive) | -2.1e-05 (inactive) | 0.00532 (inactive) | 3.81% (inactive) | 3.54% (inactive)
9 | O=S(=O)(c1ccc(OCC(O)CN2CCc3ccccc3C2)cc1)N1CCOCC1 (centres undefined) | 749 | 1.6% (inactive) | 6.1% (inactive) | 114 | -51.2% (inactive) | 132 | -0.549 (inactive) | 1.9e-05 (inactive) | 0.00569 (inactive) | 15.9% (inactive) | 26.7% (inactive)
10 | O=S(=O)(NCCc1csc(-c2ccccc2)n1)c1ccc2c(c1)OCCO2 | 363 | -13.3% (inactive) | 2.9% (inactive) | 108 | 29.5% (inactive) | 76.2 | -0.622 (inactive) | 1e-06 (inactive) | 0.00312 (inactive) | 14.6% (inactive) | 9.91% (inactive)
11 | COCCn1c(SCC(=O)Nc2nnc(C)s2)nnc1-c1c[nH]c2ccccc12 | 518 | 7.1% (inactive) | -15.6% (inactive) | 114 | -37.4% (inactive) | 113 | -0.505 (inactive) | -0.00026 (inactive) | 0.00466 (inactive) | 5.93% (inactive) | 14.2% (inactive)
12 | Cc1ccc(N2CC(C(=O)Nc3ccc4c(c3)OCO4)CC2=O)cc1 (centres undefined) | 556 | -19.5% (inactive) | 18.6% (inactive) | 110 | -43.5% (inactive) | 120 | -0.567 (inactive) | -4.3e-05 (inactive) | 0.00603 (inactive) | 14.2% (inactive) | 21.6% (inactive)
13 | CCOC(=O)C1=C(CN2CCOCC2)NC(=O)NC1c1cc(C)ccc1C (centres undefined) | 492 | -3% (inactive) | -1.1% (inactive) | 117 | -30.8% (inactive) | 108 | -0.205 (inactive) | -1.6e-05 (inactive) | 0.00619 (inactive) | 15.4% (inactive) | 7.78% (inactive)
14 | NC(=O)C1(N2CCCCC2)CCN(Cc2ccccc2Cl)CC1 | 438 | 0.3% (inactive) | -1% (inactive) | 98 | 3.4% (inactive) | 103 | -0.233 (inactive) | -2.8e-05 (inactive) | 0.0052 (inactive) | 12.3% (inactive) | 19.9% (inactive)
15 | CCOC(=O)c1[nH]c(C)c(C(=O)Nc2ccccc2F)c1C | 637 | -9.7% (inactive) | -35.4% (inactive) | 48.5 | 11.3% (inactive) | 94.5 | -0.435 (inactive) | 2.7e-05 (inactive) | 0.00822 (inactive) | 27.9% (inactive) | -0.299% (inactive)
16 | O=C(O)CCN1C(=O)c2ccccc2C1=O | 325 | 5.2% (inactive) | -1.9% (inactive) | 91.2 | -54.5% (inactive) | 107 | -0.585 (inactive) | -3e-05 (inactive) | 0.00348 (inactive) | 14.6% (inactive) | 6.42% (inactive)
17 | CCOc1ccccc1Nc1nc2ccccc2[nH]1 | 327 | 1.2% (inactive) | 5.9% (inactive) | 111 | 2.9% (inactive) | 109 | -0.524 (inactive) | -0.000156 (active) | 0.00599 (inactive) | -18.9% (inactive) | -39.8% (inactive)
18 | COc1ccc(CN(C(=O)CNC(=O)c2ccco2)C(C(=O)NC2CCCC2)c2ccco2)cc1 (centres undefined) | 510 | 7.2% (inactive) | 3.1% (inactive) | 105 | -62.9% (inactive) | 123 | -0.592 (inactive) | -1.6e-05 (inactive) | 0.00679 (inactive) | -14.2% (inactive) | -26.3% (inactive)
19 | Cn1c(CN2CCOCC2)nc2cc(NC(=O)c3ccccc3Cl)ccc21 | 463 | 7.9% (inactive) | -4.3% (inactive) | 102 | -19.9% (inactive) | 113 | -0.588 (inactive) | -2.3e-05 (inactive) | 0.00633 (inactive) | 8.55% (inactive) | 2.36% (inactive)
